# Measured values reported in ChEMBL document CHEMBL1124492, “Folate analogues. 32. Synthesis and biological evaluation of 2-desamino-2-methyl-N10-propargyl-5,8-dideazafolic acid and related compounds” (J Med Chem, 1989).
# How the values were obtained:
# H35R0.3 [1] = assay: Inhibition of growth of H35R cells; assay type: functional, cell-based, Homo sapiens; conditions: Rattus norvegicus
# [2] = Inhibition of growth of colon adenocarcinoma SW 480 cells; assay type: functional, cell-based; conditions: Homo sapiens, SW480
# H35R0.3 [3] = assay: Inhibition of (6RS)-5-formyltetrahydrofolate (2 uM) transport in H35 hepatoma cell culture and % uptake was determined in presence of inhibitor folic acid (50 uM); assay type: functional, cell-based
# Summary of the method: (§1)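 H35 hepatoma cells were grown to confluence, washed twice with Hanks BSS and incubated at 37 °C. [3H]-(6RS)-5-formyltetrahydrofolate (2 μM, 3.8×10^5 dpm/nmol) was added with or without inhibitor, and uptake was sampled at 10 min, within its linear range. Uptake is expressed as percent of the no-inhibitor control, as the mean of duplicate samples.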
# H35R0.3 [4] = assay: Inhibition of (6RS)-5-formyltetrahydrofolate (2 uM) transport in H35 hepatoma cell culture and % uptake was determined in presence of inhibitor PDDF (50 uM); assay type: functional, cell-based; summary of the method: as §1
# H35R0.3 [5] = assay: Inhibition of (6RS)-5-formyltetrahydrofolate (2 uM) transport in H35 hepatoma cell cultured and % uptake was determined in presence of inhibitor (6RS)-5-formyltetrahydrofolate (50 uM); assay type: functional, cell-based; summary of the method: as §1
# [6] = target: T1, Trifunctional purine biosynthetic protein adenosine-3 (Homo sapiens, UniProt P22102); assay: Inhibition of GAR formyltransferase from extract of Manca human lymphoma cells; assay type: cell-based
# T1 sequence (P22102 whole entry): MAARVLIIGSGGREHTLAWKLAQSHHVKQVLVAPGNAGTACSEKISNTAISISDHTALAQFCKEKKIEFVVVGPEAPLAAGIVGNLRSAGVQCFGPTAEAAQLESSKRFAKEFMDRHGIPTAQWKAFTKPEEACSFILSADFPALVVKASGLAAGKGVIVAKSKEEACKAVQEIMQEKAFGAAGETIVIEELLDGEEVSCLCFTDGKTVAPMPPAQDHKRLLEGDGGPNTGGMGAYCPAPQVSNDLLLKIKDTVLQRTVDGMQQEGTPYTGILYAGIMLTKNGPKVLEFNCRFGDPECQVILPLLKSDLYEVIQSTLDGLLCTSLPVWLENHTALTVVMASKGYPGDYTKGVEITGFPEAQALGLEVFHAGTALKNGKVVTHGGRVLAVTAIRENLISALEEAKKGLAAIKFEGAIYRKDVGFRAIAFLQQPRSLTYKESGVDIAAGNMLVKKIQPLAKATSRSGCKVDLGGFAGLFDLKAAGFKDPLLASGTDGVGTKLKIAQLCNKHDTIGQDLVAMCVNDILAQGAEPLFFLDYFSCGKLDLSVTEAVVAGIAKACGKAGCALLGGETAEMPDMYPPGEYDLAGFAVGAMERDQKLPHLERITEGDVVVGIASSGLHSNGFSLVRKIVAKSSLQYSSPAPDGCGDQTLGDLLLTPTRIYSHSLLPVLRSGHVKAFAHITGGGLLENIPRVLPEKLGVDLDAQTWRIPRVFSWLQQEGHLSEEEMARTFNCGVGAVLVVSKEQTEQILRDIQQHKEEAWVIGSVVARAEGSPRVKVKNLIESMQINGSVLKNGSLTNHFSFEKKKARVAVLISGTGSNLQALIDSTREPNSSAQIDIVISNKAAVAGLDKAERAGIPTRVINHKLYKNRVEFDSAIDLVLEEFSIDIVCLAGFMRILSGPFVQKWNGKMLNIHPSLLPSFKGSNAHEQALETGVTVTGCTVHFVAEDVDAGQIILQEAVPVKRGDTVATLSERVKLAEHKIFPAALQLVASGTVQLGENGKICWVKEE
# H35R0.3 [7] = assay: Inhibition of methotrexate (5 uM) transport in H35 hepatoma cell culture and % uptake was reported in presence of inhibitor methotrexate (50 uM); assay type: functional, cell-based
# Summary of the method: (§2)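 Confluent H35 hepatoma monolayers were washed twice with Hanks BSS and held at 37 °C. [3H]methotrexate (5 μM, 5.5×10^5 dpm/nmol) was added with or without inhibitor, and uptake was taken at 4 min, within its linear range. Results are percent of the uninhibited control uptake, averaged from duplicate samples.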
# H35R0.3 [8] = assay: Inhibition of methotrexate (5 uM) transport in H35 hepatoma cell culture and % uptake was reported in presence of inhibitor folic acid (50 uM); assay type: functional, cell-based; summary of the method: as §2
# Thymidylate synthase [9] = target: T2, Thymidylate synthase (Homo sapiens, UniProt P04818); assay: Inhibition of purified human thymidylate synthase from a SV40-transformed human fibroblast cell line cloned in Escherichia coli
# T2 sequence (P04818 whole entry): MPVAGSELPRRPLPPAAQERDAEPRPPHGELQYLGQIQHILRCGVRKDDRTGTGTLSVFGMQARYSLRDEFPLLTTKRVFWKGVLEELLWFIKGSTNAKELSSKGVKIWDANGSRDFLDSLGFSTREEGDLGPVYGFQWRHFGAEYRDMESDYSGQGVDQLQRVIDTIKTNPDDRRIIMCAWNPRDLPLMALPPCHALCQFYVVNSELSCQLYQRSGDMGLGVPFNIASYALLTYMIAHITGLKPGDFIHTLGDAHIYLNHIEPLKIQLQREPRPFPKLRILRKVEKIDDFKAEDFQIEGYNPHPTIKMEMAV
# H35R0.3 [10] = assay: Inhibition of (6RS)-5-formyltetrahydrofolate (2 uM) transport in H35 hepatoma cell culture and % uptake was determined in presence of inhibitor aminopterin (50 uM); assay type: functional, cell-based; summary of the method: as §1
# H35R0.3 [11] = assay: Inhibition of methotrexate (5 uM) transport in H35 hepatoma cell culture and % uptake was reported in presence of inhibitor PDDF (50 uM); assay type: functional, cell-based; summary of the method: as §2
# [12] = Inhibition of growth of H35FF cells; assay type: functional, cell-based
# Summary of the method: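 The H35FF line was derived from H35 cells by growth in 25 μM (6RS)-5-formyltetrahydrofolate, held constant, with FdUR raised from 0.3 nM in 3-fold steps to 100 nM. This selection amplifies thymidylate synthase to about 70 times the H35N level.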
# Dihydrofolate reductase [13] = target: Dihydrofolate reductase (Lactobacillus casei, UniProt P00381); assay: Inhibition of dihydrofolate reductase in Lactobacillus casei; set-up: species or system Lacticaseibacillus casei
# Chain of Dihydrofolate reductase (Lactobacillus casei, UniProt P00381) (P00381 whole entry): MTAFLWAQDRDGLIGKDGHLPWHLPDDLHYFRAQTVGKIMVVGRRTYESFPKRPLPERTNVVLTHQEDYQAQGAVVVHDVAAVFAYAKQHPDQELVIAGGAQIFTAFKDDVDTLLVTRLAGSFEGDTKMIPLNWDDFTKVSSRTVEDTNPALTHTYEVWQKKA
# Lymphoma cell line = assay: Inhibition of growth of tumor cells, manca human lymphoma cells; assay type: functional, cell-based
# Enterococcus faecium = assay: Inhibition of growth of Staphylococcus faecium; assay type: functional, organism-based
# [14] = target: Bifunctional purine biosynthesis protein ATIC (Homo sapiens, UniProt P31939); assay: Inhibition of AICAR formyltransferase from extract of Manca human lymphoma cells; assay type: cell-based
# Chain of Bifunctional purine biosynthesis protein ATIC (P31939 whole entry): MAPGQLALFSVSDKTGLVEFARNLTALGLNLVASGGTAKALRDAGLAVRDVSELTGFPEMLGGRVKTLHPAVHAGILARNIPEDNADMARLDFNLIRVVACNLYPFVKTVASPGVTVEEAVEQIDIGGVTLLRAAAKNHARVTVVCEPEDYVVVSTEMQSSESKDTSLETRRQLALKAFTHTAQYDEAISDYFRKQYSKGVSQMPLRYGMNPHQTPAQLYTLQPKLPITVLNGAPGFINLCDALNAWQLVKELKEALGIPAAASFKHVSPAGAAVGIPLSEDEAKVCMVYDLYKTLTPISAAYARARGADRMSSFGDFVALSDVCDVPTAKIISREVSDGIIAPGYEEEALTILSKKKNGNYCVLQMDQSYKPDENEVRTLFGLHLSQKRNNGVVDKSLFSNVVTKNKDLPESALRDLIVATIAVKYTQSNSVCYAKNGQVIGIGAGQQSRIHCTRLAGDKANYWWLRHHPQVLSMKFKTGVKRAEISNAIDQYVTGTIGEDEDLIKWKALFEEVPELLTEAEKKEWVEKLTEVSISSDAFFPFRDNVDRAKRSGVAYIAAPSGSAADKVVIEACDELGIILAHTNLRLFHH
# Thymidylate synthase [15] = target: T2, Thymidylate synthase; assay: Inhibition of pure human thymidylate synthase from extract of Manca human lymphoma cells; assay type: cell-based
# H35R0.3 [16] = assay: Inhibition of (6RS)-5-formyltetrahydrofolate (2 uM) transport in H35 hepatoma cell culture; assay type: functional, cell-based; summary of the method: as §1
# Thymidylate synthase [17] = target: T3, Thymidylate synthase (Lactobacillus casei, UniProt P00469); assay: Inhibition of thymidylate synthase in Lactobacillus casei; set-up: species or system Lacticaseibacillus casei
# T3 sequence (P00469 whole entry): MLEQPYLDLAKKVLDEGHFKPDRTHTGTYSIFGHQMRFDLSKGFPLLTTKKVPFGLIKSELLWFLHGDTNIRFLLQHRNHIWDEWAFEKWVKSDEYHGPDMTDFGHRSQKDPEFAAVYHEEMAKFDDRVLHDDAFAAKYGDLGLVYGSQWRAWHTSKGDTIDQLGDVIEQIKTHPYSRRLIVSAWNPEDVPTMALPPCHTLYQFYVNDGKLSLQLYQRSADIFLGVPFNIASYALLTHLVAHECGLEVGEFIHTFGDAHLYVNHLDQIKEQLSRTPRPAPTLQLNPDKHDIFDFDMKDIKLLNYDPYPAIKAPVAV
# H35R0.3 [18] = assay: Inhibition of methotrexate (5 uM) transport in H35 hepatoma cell culture and % uptake was reported in presence of inhibitor aminopterin (50 uM); assay type: functional, cell-based; summary of the method: as §2
# H35R0.3 [19] = assay: Inhibition of (6RS)-5-formyltetrahydrofolate (2 uM) transport in H35 hepatoma cell culture and % uptake was determined in presence of inhibitor DMPDDF (50 uM); assay type: functional, cell-based; summary of the method: as §1
# H35R0.3 [20] = assay: Inhibition of methotrexate (5 uM) transport in H35 hepatoma cell culture and % uptake was reported in presence of inhibitor (6RS)-5-formyltetrahydrofolate (50 uM); assay type: functional, cell-based; summary of the method: as §2
# H35R0.3 [21] = assay: Inhibition of (6RS)-5-formyltetrahydrofolate (2 uM) transport in H35 hepatoma cell culture and % uptake was determined in presence of inhibitor methotrexate (50 uM); assay type: functional, cell-based; summary of the method: as §1
# Dihydrofolate reductase [22] = target: T4, Dihydrofolate reductase (Homo sapiens, UniProt P00374); assay: Inhibition of pure human dihydrofolate reductase (DHFR) from lymphoblastoid cells
# T4 sequence (P00374 whole entry): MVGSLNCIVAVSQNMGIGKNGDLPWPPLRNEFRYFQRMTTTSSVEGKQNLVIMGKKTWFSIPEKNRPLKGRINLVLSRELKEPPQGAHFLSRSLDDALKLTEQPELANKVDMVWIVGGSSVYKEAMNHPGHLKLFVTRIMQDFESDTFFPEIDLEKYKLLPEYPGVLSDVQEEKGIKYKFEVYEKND
# H35R0.3 [23] = assay: Inhibition of methotrexate (5 uM) transport in H35 hepatoma cell culture; assay type: functional, cell-based; summary of the method: as §2
# [24] = Inhibition of growth of H35N cells; assay type: functional, cell-based
# Lacticaseibacillus casei = assay: Inhibition of growth of Lactobacillus casei; assay type: functional, organism-based
# H35R0.3 [25] = assay: Inhibition of methotrexate (5 uM) transport in H35 hepatoma cell culture and % uptake was reported in presence of inhibitor DMPDDF (50 uM); assay type: functional, cell-based; summary of the method: as §2
smiles,measurement,setting,value
C#CCN(Cc1ccc2nc(C)nc(O)c2c1)c1ccc(C(=O)NC(CCC(=O)O)C(=O)O)cc1 (centres undefined),IC50,H35R0.3 [1],2240 nM
same,IC50,[2],50 nM
same,Uptake,H35R0.3 [3],83%
same,Uptake,H35R0.3 [4],90%
same,Uptake,H35R0.3 [5],22%
same,IC50,[6],> 17000 nM
same,Uptake,H35R0.3 [7],25%
same,Uptake,H35R0.3 [8],85%
same,IC50,Thymidylate synthase [9],9.8 nM
same,Uptake,H35R0.3 [10],11%
same,Uptake,H35R0.3 [11],100%
same,IC50,[12],7280 nM
same,IC50,Dihydrofolate reductase [13],35000 nM
same,IC50,Lymphoma cell line,13 nM
same,IC50,Enterococcus faecium,6 nM
same,IC50,[14],> 60000 nM
same,IC50,Thymidylate synthase [15],60 nM
same,Uptake,H35R0.3 [16],100%
same,IC50,Thymidylate synthase [17],100 nM
same,Uptake,H35R0.3 [18],25%
same,Uptake,H35R0.3 [19],8.5%
same,Uptake,H35R0.3 [20],25%
same,Uptake,H35R0.3 [21],22%
same,IC50,Dihydrofolate reductase [22],> 30000 nM
same,Uptake,H35R0.3 [23],100%
same,IC50,[24],55 nM
same,IC50,Lacticaseibacillus casei,22 nM
same,Uptake,H35R0.3 [25],25%
C#CCN(Cc1ccc2nc(C)n(C)c(=O)c2c1)c1ccc(C(=O)NC(CCC(=O)O)C(=O)O)cc1 (centres undefined),IC50,[2],> 100000 nM
same,IC50,Thymidylate synthase [9],11300 nM
C#CCN(Cc1ccc2[nH]c(N)nc(=O)c2c1)c1ccc(C(=O)NC(CCC(=O)O)C(=O)O)cc1 (centres undefined),IC50,H35R0.3 [1],2000 nM
same,IC50,Lymphoma cell line,560 nM
same,IC50,Enterococcus faecium,0.13 nM
same,IC50,[24],3600 nM
same,IC50,Lacticaseibacillus casei,0.4 nM
CN(Cc1cnc2nc(N)nc(N)c2n1)c1ccc(C(=O)N[C@@H](CCC(=O)O)C(=O)O)cc1 [METHOTREXATE],IC50,H35R0.3 [1],906 nM
same,IC50,[12],10 nM
same,IC50,[24],10 nM
C#CCN(Cc1ccc2nc(C(F)(F)F)nc(O)c2c1)c1ccc(C(=O)NC(CCC(=O)O)C(=O)O)cc1 (centres undefined),IC50,[2],> 100000 nM
